The test system of one assay is Streptococcus pneumoniae. Put plainly: Compound was tested for inhibition of the […] organism Streptococcus pneumoniae SV-1. The class given is functional. The method, boiled down:
(§1)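 MICs read in standard microdilution (microtitration) format against a panel of 10 bacterial organisms; values in µg/mL.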

Assay [1] concerns Mus musculus. Kind of assay: Compound was evaluated for protective dose against the […] UC-76 lethal infection following po administration in mouse. The class given is functional. To be noted: read-out: PD50. The method, boiled down: (§2)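 Acute lethal systemic infection in female Charles River CD-1 mice (18–22 g), challenged intraperitoneally with an estimated 100 median lethal dose in 5% hog gastric mucin. Single doses in a twofold rising series were given with the challenge, sc as aqueous solution or po by gavage in 5% gum acacia. PD50 (mg/kg) was estimated by log probit from survival of eight mice per dose.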

Assay [2] relates to Mus musculus. Kind of assay: Compound was evaluated for protective dose against the Escherichia coli vogel lethal infection following sc administration in mouse. It counts as functional. The note with it: read-out: PD50. The method, boiled down:
as §2

For assay [3], the target named is DNA gyrase (Escherichia coli) (UniProt P0AES6+P0AES4). Put plainly: Inhibition of DNA gyrase of Escherichia coli H560 cells. The method, boiled down: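 DNA gyrase purified from Escherichia coli H560 cells. Cleavage assay: drug-gyrase-DNA complex denatured, converting closed circular DNA to linear DNA. Linear DNA resolved by gel electrophoresis and stained with ethidium bromide. Value is the minimum drug concentration (µg/mL) giving linear DNA at an intensity relative to oxolinic acid at 10 µg/mL. Aqueous drug stocks made up in 0.1 N NaOH or KOH.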

The subject of a further assay is Enterobacter cloacae. Kind of assay: Compound was tested for inhibition of the gram-negative organism […] HA 2646. It counts as functional.
The subject of assay [4] is Mus musculus. Kind of assay: Compound was evaluated for protective dose against the […] UC-76 lethal infection following sc administration in mouse. The class given is functional. To be noted: read-out: PD50. The method, boiled down:
as §2

The subject of assay [5] is Staphylococcus aureus. Put plainly: Compound was tested for inhibition of the […] organism […] UC-76. It counts as functional. The method, boiled down:
as §1

For another assay, the system named is Klebsiella pneumoniae. Put plainly: Compound was tested for inhibition of the gram-negative organism Klebsiella pneumoniae MGH-2. It counts as functional. The method, boiled down:
as §1

The next assay deals with Enterococcus faecalis. Put plainly: Compound was tested for inhibition of the […] organism Streptococcus faecalis MGH-2. It counts as functional. The method, boiled down:
as §1

For a further assay, the system named is Pseudomonas aeruginosa. Put plainly: Compound was tested for inhibition of the gram-negative organism Pseudomonas aeruginosa UI-18. It counts as functional. The method, boiled down: as §1
For assay [6], the system named is Escherichia coli. Put plainly: Compound was tested for inhibition of the gram-negative organism Escherichia coli H560. It counts as functional. The method, boiled down:
as §1

Assay [7] relates to Staphylococcus aureus. Put plainly: Compound was tested for inhibition of the […] organism […] H228. It counts as functional. The method, boiled down: as §1
Assay [8] deals with Escherichia coli. Kind of assay: Compound was tested for inhibition of the gram-negative organism Escherichia coli vogel. The class given is functional. The method, boiled down:
as §1

The test system of the next assay is Providencia rettgeri. Kind of assay: Compound was tested for inhibition of the gram-negative organism Providencia rettgeri H1771. The class given is functional. The method, boiled down: as §1
Assay [9] relates to Mus musculus. Put plainly: Compound was evaluated for protective dose against the Escherichia coli vogel lethal infection following peroral administration in mouse. The class given is functional. The note with it: po, read-out: PD50. The method, boiled down: as §2
The subject of another assay is Streptococcus pyogenes. Put plainly: Compound was tested for inhibition of the […] organism Streptococcus pyogenes C203. It counts as functional. The method, boiled down: as §1
Assay [10] has as its system Mus musculus. Put plainly: Compound was evaluated for protective dose against the Streptococcus pneumoniae SV-1 lethal infection following po administration. The note with it: read-out: PD50. The class given is functional. The method, boiled down:
(§3)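 Female Charles River CD-1 mice (18–22 g) were challenged intraperitoneally with an estimated 100 median lethal dose in tryptic soy broth. Single doses, in a twofold rising series, were given at the same time as challenge: subcutaneously as aqueous solution, or orally by gavage in 5% gum acacia. Survival in groups of eight mice per dose gave PD50 (mg/kg) by log probit.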

Assay [11] deals with Mus musculus. Kind of assay: Compound was evaluated for protective dose against Streptococcus pneumoniae SV-1 lethal infection following sc administration. It counts as functional. The note with it: read-out: PD50. The method, boiled down:
as §3

≈ marks a conversion by molar mass, not a printed value. Some results are limits rather than exact numbers.

As for `CCn1cc(C(=O)O)c(=O)c2cc(F)c(N3CCC(CN)C3)cc21` (stereo not given), the MIC (usually the lowest concentration found to suppress growth) against Streptococcus pneumoniae turned out to be 0.2 µg/mL (≈ 0.6 µM); in the assay with Enterobacter cloacae it was 1.6 µg/mL (≈ 4.8 µM); against Staphylococcus aureus [5], 0.05 µg/mL (≈ 0.15 µM); with Klebsiella pneumoniae, 3.1 µg/mL (≈ 9.3 µM); in the assay with Enterococcus faecalis, 0.8 µg/mL (≈ 2.4 µM); against Pseudomonas aeruginosa it was 1.6 µg/mL (≈ 4.8 µM). Also, the MIC in the assay on Escherichia coli [6] was found to be 0.4 µg/mL (≈ 1.2 µM); against Staphylococcus aureus [7], 1.6 µg/mL (≈ 4.8 µM); in the assay with Escherichia coli [8], 0.8 µg/mL (≈ 2.4 µM); against Providencia rettgeri it was 6.3 µg/mL (≈ 18.9 µM); against Streptococcus pyogenes, 0.2 µg/mL (≈ 0.6 µM). The ED50 in the assay on Mus musculus [1] was greater than 50 mg/kg; with Mus musculus [2] it was 25 mg/kg; with Mus musculus [4], 6 mg/kg; in the assay with Mus musculus [9], greater than 100 mg/kg. Moreover, the Min concentration in assay [3] came out at 3 µg/mL.
For `CCn1cc(C(=O)O)c(=O)c2cc(F)c(N3CCC(CNC)C3)cc21` (stereo not given), the ED50 is greater than 100 mg/kg in the assay on Mus musculus [10]; greater than 50 mg/kg with Mus musculus [1]; 18 mg/kg in the assay with Mus musculus [2]; greater than 25 mg/kg with Mus musculus [11]; 8 mg/kg with Mus musculus [4]; greater than 100 mg/kg in the assay on Mus musculus [9]. Also, the MIC against Streptococcus pneumoniae was 0.2 µg/mL (≈ 0.576 µM); against Enterobacter cloacae it was 1.6 µg/mL (≈ 4.61 µM); against Staphylococcus aureus [5] it was 0.013 µg/mL (≈ 0.0374 µM); in the assay with Klebsiella pneumoniae it was 1.6 µg/mL (≈ 4.61 µM); in the assay on Enterococcus faecalis, 1.6 µg/mL (≈ 4.61 µM); in the assay with Pseudomonas aeruginosa it was 1.6 µg/mL (≈ 4.61 µM). Moreover, the MIC worked out at 0.2 µg/mL (≈ 0.576 µM) against Escherichia coli [6]; 0.8 µg/mL (≈ 2.3 µM) in the assay with Staphylococcus aureus [7]; 0.2 µg/mL (≈ 0.576 µM) in the assay with Escherichia coli [8]; 6.3 µg/mL (≈ 18.1 µM) with Providencia rettgeri; 0.1 µg/mL (≈ 0.288 µM) against Streptococcus pyogenes.
Turning to `CCn1cc(C(=O)O)c(=O)c2cc(F)c(N3CCC(CN)C3)c(F)c21` (stereo not given), the ED50 in the assay with Mus musculus [10] amounted to 100 mg/kg; in the assay with Mus musculus [2], 1.2 mg/kg; with Mus musculus [11], 5 mg/kg; in the assay with Mus musculus [9], 90 mg/kg. In addition, the MIC in the assay on Streptococcus pneumoniae worked out at 0.2 µg/mL (≈ 0.569 µM); in the assay on Enterobacter cloacae, 0.2 µg/mL (≈ 0.569 µM); with Staphylococcus aureus [5], 0.1 µg/mL (≈ 0.285 µM); in the assay with Klebsiella pneumoniae it was 0.4 µg/mL (≈ 1.14 µM); in the assay with Enterococcus faecalis, 0.1 µg/mL (≈ 0.285 µM); against Pseudomonas aeruginosa, 0.8 µg/mL (≈ 2.28 µM). For the same molecule, the MIC turned out to be 0.1 µg/mL (≈ 0.285 µM) against Escherichia coli [6]; 0.1 µg/mL (≈ 0.285 µM) against Staphylococcus aureus [7]; 0.1 µg/mL (≈ 0.285 µM) in the assay with Escherichia coli [8]; 0.4 µg/mL (≈ 1.14 µM) with Providencia rettgeri; 0.1 µg/mL (≈ 0.285 µM) with Streptococcus pyogenes. In addition, in [3], the Min concentration was found to be 0.5 µg/mL.
For `CCNCC1CCN(c2cc3c(cc2F)c(=O)c(C(=O)O)cn3CC)C1` (stereo not given), the MIC in the assay on Streptococcus pneumoniae was 0.2 µg/mL (≈ 0.553 µM); against Enterobacter cloacae, 0.2 µg/mL (≈ 0.553 µM); in the assay on Staphylococcus aureus [5] it was 0.05 µg/mL (≈ 0.138 µM); against Klebsiella pneumoniae, 0.4 µg/mL (≈ 1.11 µM); against Enterococcus faecalis, 0.2 µg/mL (≈ 0.553 µM); against Pseudomonas aeruginosa, 1.6 µg/mL (≈ 4.43 µM). The MIC against Escherichia coli [6] came to 0.1 µg/mL (≈ 0.277 µM); against Staphylococcus aureus [7] it was 0.2 µg/mL (≈ 0.553 µM); against Escherichia coli [8], 0.1 µg/mL (≈ 0.277 µM); against Providencia rettgeri it was 1.6 µg/mL (≈ 4.43 µM); in the assay with Streptococcus pyogenes, 0.1 µg/mL (≈ 0.277 µM). Also, the ED50 was 35 mg/kg with Mus musculus [1], 15 mg/kg in the assay on Mus musculus [2], 3 mg/kg in the assay on Mus musculus [4] and greater than 100 mg/kg in the assay with Mus musculus [9]. Also, the Min concentration in [3] came out at 2.5 µg/mL.
Regarding `CCn1cc(C(=O)O)c(=O)c2cc(F)c(N3CCC(CNC)C3)c(F)c21` (stereo not given), the ED50 in the assay on Mus musculus [10] is 37 mg/kg; in the assay on Mus musculus [2], 1.9 mg/kg; in the assay on Mus musculus [11], 11 mg/kg; with Mus musculus [9] it was 6.9 mg/kg. Further, the MIC was 0.1 µg/mL (≈ 0.274 µM) in the assay on Streptococcus pneumoniae; 0.4 µg/mL (≈ 1.09 µM) in the assay on Enterobacter cloacae; 0.1 µg/mL (≈ 0.274 µM) against Staphylococcus aureus [5]; 0.8 µg/mL (≈ 2.19 µM) against Klebsiella pneumoniae; 0.1 µg/mL (≈ 0.274 µM) with Enterococcus faecalis; 1.6 µg/mL (≈ 4.38 µM) in the assay on Pseudomonas aeruginosa. The MIC in the assay with Escherichia coli [6] was found to be 0.2 µg/mL (≈ 0.547 µM); in the assay with Staphylococcus aureus [7] it was 0.2 µg/mL (≈ 0.547 µM); against Escherichia coli [8], 0.4 µg/mL (≈ 1.09 µM); against Providencia rettgeri, 0.8 µg/mL (≈ 2.19 µM); against Streptococcus pyogenes, 0.1 µg/mL (≈ 0.274 µM). This molecule also returned a Min concentration in assay [3] of 0.5 µg/mL.
As to `CNn1cc(C(=O)O)c(=O)c2cc(F)c(N3CCN(C)CC3)cc21` [AMIFLOXACIN], the ED50 in the assay on Mus musculus [10] is greater than 100 mg/kg; in the assay with Mus musculus [2] it was 1 mg/kg; with Mus musculus [11], greater than 25 mg/kg; in the assay with Mus musculus [9], 4.5 mg/kg. Besides, the MIC with Streptococcus pneumoniae worked out at 12.5 µg/mL (≈ 37.4 µM); against Staphylococcus aureus [5], 0.4 µg/mL (≈ 1.2 µM); in the assay with Klebsiella pneumoniae, 0.2 µg/mL (≈ 0.598 µM); against Enterococcus faecalis, 3.1 µg/mL (≈ 9.27 µM); in the assay on Pseudomonas aeruginosa, 0.8 µg/mL (≈ 2.39 µM); against Escherichia coli [6] it was 0.025 µg/mL (≈ 0.0748 µM). In addition, the minimum inhibitory concentration (MIC) with Staphylococcus aureus [7] turned out to be 1.6 µg/mL (≈ 4.79 µM); against Escherichia coli [8], 0.1 µg/mL (≈ 0.299 µM); in the assay on Providencia rettgeri it was 0.2 µg/mL (≈ 0.598 µM); in the assay on Streptococcus pyogenes, 12.5 µg/mL (≈ 37.4 µM).

(Values after ChEMBL document CHEMBL1123422, “1-Ethyl-7-[3-[(ethylamino)methyl]-1-pyrrolidinyl]-6,8-difluoro-1,4- dihydro-4-oxo-3-quinoline-carboxylic acid. New quinolone antibacterial with potent gram-positive activity” (1986).)
